From ChEMBL document CHEMBL1152234, “Synthesis and antitumoral evaluation of indole alkaloid analogues containing an hexahydropyrrolo[1',2',3':1,9a,9]imidazo[1,2-a]indole skeleton” (2008)
Active and inactive are the calls of the source. The calls are words filed in the database; no cut-off is given here.

Columns and labels:
[1] = target: Epidermal growth factor receptor (Homo sapiens) (UniProt P00533); experiment: Inhibition of EGFR expressed in human HeLa cells at 10 ug/mL by AP1-luciferase reporter gene assay relative to control; assay type: cell-based
How it was run: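 AP1-luc stably transfected HeLa cells were grown in DMEM/10% FBS at 20,000 cells/well and set for 24 h. They were treated with 1% DMSO vehicle or compound (10, 2, 0.4, 0.08, 0.016 µg/mL) before stimulation with EGF at 25 ng/mL. Control inhibitor was AG-1478 at 20 µM. Survival was checked by calcein-AM (0.1 µM, 30 min, 37 °C), then luciferase read by luminescence. Values are % of control.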

A549 = experiment: Cytotoxicity against human A549 cells after 48 hrs by sulforhodamine B assay; assay type: functional; settings: A549, 48 h; for CC50: read-out: LC50 (the source's name)
How it was run: (§1)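 Cells seeded at 5×10^3 per well in RPMI and allowed to attach for 18 h in drug-free medium. Samples were added in 3:7 DMSO/H2O, with highest concentration 100 µM, and exposed for 48 h. Cells were fixed with cold TCA at 4 °C for 60 min, stained with 0.4% SRB and solubilized in Tris. OD was read at 490 nm. GI50, TGI and LC50 came from automated analysis following the NCI protocol.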

HeLa = experiment: Inhibition of mitosis in human HeLa cells assessed as G2 checkpoint inhibition by ELISA; assay type: functional, cell-based
How it was run: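 ELISA immunoassay in HeLa cells. Paclitaxel and vinblastine (each 1 µg/mL) were control inhibitors. Five fixed concentrations were tested (10, 2, 0.4, 0.08, 0.016 µg/mL). Inhibition and survival are given as % of controls.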

HT-29 = experiment: Cytotoxicity against human HT-29 cells after 48 hrs by sulforhodamine B assay; assay type: functional; settings: HT-29, 48 h; how it was run: as §1
MDA-MB-231 [2] = experiment: Inhibition of histone deacetylase expressed in human MDA-MB-231 cells; assay type: cell-based
How it was run: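 Cell extracts from MDA-MB-231 breast carcinoma served as enzyme source. Trichostatin A at 250 nM was the reference inhibitor. Test concentrations were 10, 2, 0.4, 0.08 and 0.016 µg/mL. Data are % inhibition relative to controls.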

[3] = target: T1, Catenin beta-1 (Homo sapiens) (UniProt P35222); experiment: Inhibition of beta-catenin expressed in human SW480 cells by luciferase reporter gene assay
T1 sequence (whole entry): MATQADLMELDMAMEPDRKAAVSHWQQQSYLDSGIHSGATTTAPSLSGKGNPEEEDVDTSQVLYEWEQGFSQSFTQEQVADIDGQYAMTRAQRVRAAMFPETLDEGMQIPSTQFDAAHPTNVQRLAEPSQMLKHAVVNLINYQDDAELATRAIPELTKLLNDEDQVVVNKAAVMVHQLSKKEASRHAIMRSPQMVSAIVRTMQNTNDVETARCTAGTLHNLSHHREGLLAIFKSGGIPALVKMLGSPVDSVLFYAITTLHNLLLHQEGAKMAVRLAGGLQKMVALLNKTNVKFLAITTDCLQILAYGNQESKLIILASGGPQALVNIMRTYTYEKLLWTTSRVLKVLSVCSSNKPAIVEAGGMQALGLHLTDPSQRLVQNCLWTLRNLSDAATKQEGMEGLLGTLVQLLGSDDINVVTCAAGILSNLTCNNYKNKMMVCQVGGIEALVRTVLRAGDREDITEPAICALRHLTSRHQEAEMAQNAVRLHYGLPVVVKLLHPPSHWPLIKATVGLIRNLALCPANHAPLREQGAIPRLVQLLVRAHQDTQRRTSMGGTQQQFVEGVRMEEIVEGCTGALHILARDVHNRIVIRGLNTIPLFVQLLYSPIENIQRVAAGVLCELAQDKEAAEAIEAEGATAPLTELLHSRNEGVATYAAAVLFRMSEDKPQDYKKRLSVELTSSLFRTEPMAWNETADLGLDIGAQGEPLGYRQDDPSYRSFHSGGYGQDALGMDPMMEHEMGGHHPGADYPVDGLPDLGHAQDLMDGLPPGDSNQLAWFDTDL

MDA-MB-231 [4] = experiment: Cytotoxicity against human MDA-MB-231 cells after 48 hrs by sulforhodamine B assay; assay type: functional; settings: MDA-MB-231, 48 h; for CC50: read-out: LC50 (the source's name); how it was run: as §1
[5] = target: Hypoxia-inducible factor 1-alpha (Homo sapiens) (UniProt Q16665); experiment: Inhibition of HIF1alpha expressed in human HeLa cells at 10 ug/mL by HIF1-luciferase reporter gene assay relative to control; assay type: cell-based
How it was run: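 HIF1-luc stably transfected HeLa cells were plated at 20,000 cells/well and set for 24 h. They were pretreated 30 min with 1% DMSO vehicle or compound (10, 2, 0.4, 0.08, 0.016 µg/mL), then given 50 µM deferoxamine as hypoxia mimetic for 24 h. Survival was measured by calcein-AM fluorescence (0.1 µM, 30 min, 37 °C), followed by luciferase luminescence. Reported as % of control.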

Chain of Hypoxia-inducible factor 1-alpha (Homo sapiens) (Q16665 whole entry, looked up): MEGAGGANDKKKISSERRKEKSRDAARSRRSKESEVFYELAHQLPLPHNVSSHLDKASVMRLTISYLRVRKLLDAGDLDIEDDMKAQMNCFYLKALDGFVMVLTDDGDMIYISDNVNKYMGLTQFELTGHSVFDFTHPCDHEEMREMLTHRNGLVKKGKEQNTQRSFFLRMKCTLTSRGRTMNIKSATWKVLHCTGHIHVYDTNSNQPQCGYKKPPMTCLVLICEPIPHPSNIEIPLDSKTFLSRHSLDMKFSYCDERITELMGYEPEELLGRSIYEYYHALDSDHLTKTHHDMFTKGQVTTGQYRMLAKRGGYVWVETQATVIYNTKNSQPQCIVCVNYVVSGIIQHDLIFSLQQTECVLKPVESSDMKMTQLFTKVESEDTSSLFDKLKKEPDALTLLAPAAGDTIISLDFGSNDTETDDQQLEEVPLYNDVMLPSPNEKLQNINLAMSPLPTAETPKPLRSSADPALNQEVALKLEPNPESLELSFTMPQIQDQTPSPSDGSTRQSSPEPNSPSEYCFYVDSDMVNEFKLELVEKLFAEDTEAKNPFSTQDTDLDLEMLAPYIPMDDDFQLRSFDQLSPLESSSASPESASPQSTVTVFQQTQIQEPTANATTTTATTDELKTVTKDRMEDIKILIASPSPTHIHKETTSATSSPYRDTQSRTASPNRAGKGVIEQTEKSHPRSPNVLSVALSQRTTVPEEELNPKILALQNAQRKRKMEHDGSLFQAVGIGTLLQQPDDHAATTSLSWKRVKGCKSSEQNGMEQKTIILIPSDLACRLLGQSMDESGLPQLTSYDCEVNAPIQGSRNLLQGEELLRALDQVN
Chain of Epidermal growth factor receptor (Homo sapiens) (P00533 whole entry): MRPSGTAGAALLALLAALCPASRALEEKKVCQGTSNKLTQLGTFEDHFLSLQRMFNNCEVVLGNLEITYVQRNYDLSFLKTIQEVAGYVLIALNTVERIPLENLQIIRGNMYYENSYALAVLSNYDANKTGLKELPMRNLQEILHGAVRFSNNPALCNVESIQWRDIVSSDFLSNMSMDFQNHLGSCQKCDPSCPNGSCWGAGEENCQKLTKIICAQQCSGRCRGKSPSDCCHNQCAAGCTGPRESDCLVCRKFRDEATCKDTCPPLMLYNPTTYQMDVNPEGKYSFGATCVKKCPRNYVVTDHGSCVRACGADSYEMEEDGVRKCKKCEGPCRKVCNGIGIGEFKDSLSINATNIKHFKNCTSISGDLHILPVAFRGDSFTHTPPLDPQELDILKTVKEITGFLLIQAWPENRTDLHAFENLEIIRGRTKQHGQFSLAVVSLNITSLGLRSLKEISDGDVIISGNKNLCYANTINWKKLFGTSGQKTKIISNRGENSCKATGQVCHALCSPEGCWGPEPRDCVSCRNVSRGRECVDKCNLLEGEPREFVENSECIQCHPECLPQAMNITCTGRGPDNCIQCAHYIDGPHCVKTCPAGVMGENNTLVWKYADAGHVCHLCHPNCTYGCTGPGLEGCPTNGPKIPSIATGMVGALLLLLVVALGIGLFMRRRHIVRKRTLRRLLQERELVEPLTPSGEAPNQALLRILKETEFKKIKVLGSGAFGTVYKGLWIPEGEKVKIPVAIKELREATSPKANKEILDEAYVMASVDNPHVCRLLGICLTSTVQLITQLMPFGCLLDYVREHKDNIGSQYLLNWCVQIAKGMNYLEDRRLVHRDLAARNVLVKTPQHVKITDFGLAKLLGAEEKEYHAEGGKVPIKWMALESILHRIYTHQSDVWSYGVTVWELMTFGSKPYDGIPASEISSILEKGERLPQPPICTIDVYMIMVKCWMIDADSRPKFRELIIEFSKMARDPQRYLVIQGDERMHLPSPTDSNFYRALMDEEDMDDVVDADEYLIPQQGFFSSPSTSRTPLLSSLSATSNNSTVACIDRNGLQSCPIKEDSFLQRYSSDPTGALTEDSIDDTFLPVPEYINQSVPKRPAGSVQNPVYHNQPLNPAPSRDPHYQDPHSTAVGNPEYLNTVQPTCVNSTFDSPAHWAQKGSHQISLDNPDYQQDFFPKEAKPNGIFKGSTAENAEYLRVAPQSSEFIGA

Row | Structure (SMILES) | inhibition [1] | GI50 (A549) | TGI (A549) | CC50 (A549) | Activity (HeLa) | GI50 (HT-29) | LC50 (concentration killing 50% of cells) (HT-29) | TGI (HT-29) | Activity (MDA-MB-231 [2]) | Activity [3] | GI50 (MDA-MB-231 [4]) | TGI (MDA-MB-231 [4]) | CC50 (MDA-MB-231 [4]) | inhibition [5]
1 | COC(=O)[C@@H]1C[C@@]2(Br)c3cc(Br)ccc3N3C(=N)C4(CCCCC4)N1[C@H]32 | 83% | 7.24 µM | 10.8 µM | 16.1 µM | inactive | 7.45 µM | 14.1 µM | 9.31 µM | inactive | inactive | 6.21 µM | 8.49 µM | > 100 µM | –
2 | COC(=O)[C@@H]1C[C@@]2(CC=C(C)C)c3ccccc3N3C(=N)C(C)(C)N1[C@H]32 | 0% | 5.66 µM | 28.3 µM | 28.3 µM | inactive | 4.24 µM | 28.3 µM | 28.3 µM | inactive | inactive | 11 µM | 28.3 µM | 28.3 µM | 73%
3 | COC(=O)[C@@H]1C[C@@]2(Br)c3cc(Br)ccc3N3C(=N)C(C)(C)N1[C@H]32 | 45% | > 100 µM | > 100 µM | > 100 µM | inactive | > 100 µM | > 100 µM | > 100 µM | inactive | inactive | > 100 µM | > 100 µM | > 100 µM | 55%
4 | COC(=O)[C@@H]1C[C@@]2(Br)c3ccccc3N3C(=N)[C@H](C(C)(C)C)N1[C@H]32 | 0% | > 100 µM | > 100 µM | > 100 µM | inactive | > 100 µM | > 100 µM | > 100 µM | inactive | inactive | 17.6 µM | 25.5 µM | 25.5 µM | 70%
5 | COC(=O)[C@@H]1C[C@H]2c3ccccc3N3C(=N)C(C)(C)N1[C@@H]23 | – | – | – | – | inactive | – | – | – | inactive | inactive | – | – | – | –
6 | COC(=O)[C@@H]1C[C@]2(CC=C(C)C)c3ccccc3N3C(=N)[C@@H](Cc4ccccc4)N1[C@@H]32 | 0% | 12 µM | 24.1 µM | 24.1 µM | inactive | > 100 µM | > 100 µM | > 100 µM | inactive | inactive | 9.39 µM | 24.1 µM | 24.1 µM | 61%
7 | C=CC[C@@]12C[C@@H](C(=O)OC)N3[C@@H]1N(C(=N)C31CCCCC1)c1ccccc12 | 52% | 23.3 µM | 24.1 µM | 25.2 µM | inactive | 22.4 µM | 25.2 µM | 23.5 µM | inactive | inactive | 23.5 µM | 24.6 µM | 25.7 µM | –
8 | COC(=O)[C@@H]1C[C@@]2(Br)c3cc(Br)ccc3N3C(=N)[C@H](C(C)(C)C)N1[C@H]32 | 0% | > 100 µM | > 100 µM | > 100 µM | inactive | > 100 µM | > 100 µM | > 100 µM | inactive | inactive | > 100 µM | > 100 µM | > 100 µM | 73%
9 | COC(=O)[C@@H]1C[C@@]2(CC=C(C)C)c3ccccc3N3C(=N)[C@H](c4ccccc4)N1[C@H]32 | 13% | > 100 µM | > 100 µM | > 100 µM | inactive | > 100 µM | > 100 µM | > 100 µM | inactive | inactive | > 100 µM | > 100 µM | > 100 µM | 78%
10 | COC(=O)[C@@H]1C[C@@]2(CC=C(C)C)c3ccccc3N3C(=N)[C@H](C(C)(C)C)N1[C@H]32 | 0% | > 100 µM | > 100 µM | > 100 µM | inactive | > 100 µM | > 100 µM | > 100 µM | inactive | inactive | 15.2 µM | 26.2 µM | 26.2 µM | 83%
11 | COC(=O)[C@@H]1C[C@@]2(CC=C(C)C)c3ccccc3N3C(=N)[C@H](Cc4ccccc4)N1[C@H]32 | 20% | 22.1 µM | 24.1 µM | 24.1 µM | inactive | 20.2 µM | 24.1 µM | 24.1 µM | inactive | inactive | > 100 µM | > 100 µM | > 100 µM | 78%
12 | COC(=O)[C@@H]1C[C@H]2c3ccccc3N3C(=N)C4(CCCCC4)N1[C@@H]23 | – | 9.23 µM | 9.23 µM | 9.23 µM | inactive | 9.23 µM | 9.23 µM | 9.23 µM | inactive | inactive | – | – | – | –
